The record followed here is paper PMC3574227 (Journal of medicinal chemistry, 2013).

Structures are written as SMILES. Where “and” joins values, the source holds several entries; their conditions need not be identical. Equal values may be shown once.

Assay [1] concerns human plasma. The experiment in a line: Prothrombin time. The conditions noted are these: citrated human plasma. A digest of the protocol:
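One-stage recalcification PT on a fibrometer. Test compound was made up in citrated pooled normal human plasma and held 30 s at 37 °C. Clotting was then started with prewarmed reconstituted thromboplastin-D. Clotting time was plotted against concentration and fitted to a quadratic trend line, from which the concentration doubling clotting time was taken.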

The test system of assay [2] is human plasma. The assay is described as follows: Activated partial thromboplastin time. The conditions noted are these: for concentration required for a 2-fold increase in APTT: citrated human plasma.
Assay [3] has as its target human factor XIa (Homo sapiens, UniProt P03951). The assay is described as follows: Direct inhibition of FXIa, chromogenic substrate. In kind it is biochemical.
Assay [4] deals with factor IXa (Homo sapiens, UniProt P00740). The assay is described as follows: Chromogenic substrate hydrolysis assay, factor IXa. The format is biochemical. A digest of the protocol:
(§1)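 Chromogenic substrate hydrolysis with human plasma enzymes, substrate level set from its KM. Enzyme and substrate in well: thrombin 6 nM with Spectrozyme TH 50 µM; factor Xa 1.09 nM with Spectrozyme FXa 125 µM; factor XIIa 5 nM with Spectrozyme FXIIa 125 µM; factor IXa 89 nM with Spectrozyme FIXa 850 µM. Residual activity read spectrophotometrically at six or more serial test compound dilutions, then dose–response fitted.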

Assay [5] concerns the target T1, factor XIIa (Homo sapiens, UniProt P00748).
T1 sequence (P00748 373-615 limits assumed): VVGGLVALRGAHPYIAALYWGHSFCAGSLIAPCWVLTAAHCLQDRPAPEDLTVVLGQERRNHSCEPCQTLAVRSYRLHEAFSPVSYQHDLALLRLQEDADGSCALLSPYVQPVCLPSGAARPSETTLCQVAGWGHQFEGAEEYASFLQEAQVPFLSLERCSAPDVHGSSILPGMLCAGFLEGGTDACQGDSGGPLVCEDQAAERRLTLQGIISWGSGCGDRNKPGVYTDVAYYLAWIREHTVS
T1 sequence (P00748 20-372 partner limits assumed): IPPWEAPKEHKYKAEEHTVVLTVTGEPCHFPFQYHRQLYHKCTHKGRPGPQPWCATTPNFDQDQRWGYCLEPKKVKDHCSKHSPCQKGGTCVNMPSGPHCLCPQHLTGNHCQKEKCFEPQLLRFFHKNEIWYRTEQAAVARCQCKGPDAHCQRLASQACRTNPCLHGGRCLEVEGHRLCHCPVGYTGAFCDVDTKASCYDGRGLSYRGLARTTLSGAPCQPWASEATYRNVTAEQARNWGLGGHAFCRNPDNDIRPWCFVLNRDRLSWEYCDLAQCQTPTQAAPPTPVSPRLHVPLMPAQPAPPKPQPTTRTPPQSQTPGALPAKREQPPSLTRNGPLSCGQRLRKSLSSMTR
The experiment in a line: Chromogenic substrate hydrolysis assay, factor XIIa. The format is biochemical. Put shortly:
as §1

Assay [6] deals with thrombin (Homo sapiens, UniProt P00734). The assay is described as follows: Chromogenic substrate hydrolysis assay, thrombin. In kind it is biochemical. Put shortly: as §1
The target in assay [7] is factor VIIa (Homo sapiens, UniProt P08709). The experiment in a line: Chromogenic substrate hydrolysis assay, factor VIIa. The following applies: NI = no inhibition observed up to 3.7 mg/mL. The format is biochemical. Put shortly:
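Plasma-derived human factor VIIa (8 nM) with 40 nM recombinant tissue factor and Spectrozyme factor VIIa substrate (1000 µM, in well; level chosen from KM). Residual activity was read spectrophotometrically across six or more serially diluted test compound concentrations to build an inhibition profile for IC50.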

Assay [8] deals with T2, bovine trypsin (Bos taurus, UniProt P00760).
T2 sequence (P00760 24-246): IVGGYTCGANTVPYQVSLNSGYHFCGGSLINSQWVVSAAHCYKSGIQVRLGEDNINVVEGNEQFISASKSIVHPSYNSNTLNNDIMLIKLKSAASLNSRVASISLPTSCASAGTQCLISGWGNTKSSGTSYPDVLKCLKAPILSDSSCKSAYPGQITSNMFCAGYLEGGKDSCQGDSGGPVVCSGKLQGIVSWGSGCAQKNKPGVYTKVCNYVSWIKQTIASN
The assay is described as follows: Chromogenic substrate hydrolysis assay, trypsin. In kind it is biochemical. The following applies: NI = no inhibition observed up to 1.8 mg/mL. A digest of the protocol:
(§2)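 Digestive protease counter-screen: bovine trypsin 72.5 ng/mL with S-2222 80 µM, or bovine α-chymotrypsin 500 ng/mL with Spectrozyme CTY 240 µM (in-well levels; substrate chosen from KM). Fractional residual activity was measured spectrophotometrically at six or more serially diluted test compound concentrations, profiled for IC50.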

The target in assay [9] is bovine chymotrypsin (Bos taurus, UniProt P00766). The experiment in a line: Chromogenic substrate hydrolysis assay, chymotrypsin. In kind it is biochemical. The following applies: NI = no inhibition observed up to 1.8 mg/mL. A digest of the protocol:
as §2

The target in assay [10] is T3, human FXIa (Homo sapiens, UniProt P03951). The experiment in a line: Inhibition of FXIa activation of FIX. The format is biochemical. The following applies: 6 at 3 µM, FIX 0.5 µM, after 120 min of incubation.
T3 sequence (P03951 19-387 limits assumed): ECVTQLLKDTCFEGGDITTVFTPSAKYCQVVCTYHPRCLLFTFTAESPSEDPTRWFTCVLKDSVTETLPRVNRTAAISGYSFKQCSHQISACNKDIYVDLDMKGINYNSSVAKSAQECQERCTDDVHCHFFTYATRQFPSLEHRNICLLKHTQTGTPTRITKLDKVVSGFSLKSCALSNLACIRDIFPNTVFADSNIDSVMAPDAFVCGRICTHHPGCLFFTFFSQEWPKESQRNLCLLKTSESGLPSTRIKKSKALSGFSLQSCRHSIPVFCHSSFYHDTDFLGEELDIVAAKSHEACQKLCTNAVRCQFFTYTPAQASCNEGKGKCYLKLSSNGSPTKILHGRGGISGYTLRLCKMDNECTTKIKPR
T3 sequence (P03951 388-625 limits assumed): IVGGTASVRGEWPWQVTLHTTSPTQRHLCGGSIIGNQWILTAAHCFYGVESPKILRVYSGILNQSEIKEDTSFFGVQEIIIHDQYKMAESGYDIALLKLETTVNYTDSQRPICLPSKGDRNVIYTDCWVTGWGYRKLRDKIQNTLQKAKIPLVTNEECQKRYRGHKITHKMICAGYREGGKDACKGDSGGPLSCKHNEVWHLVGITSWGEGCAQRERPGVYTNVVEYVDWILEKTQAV
Assay [11] concerns the target FXIa Wild Type (Homo sapiens, UniProt P03951). The experiment in a line: Michaelis-Menten kinetics of S-2366 hydrolysis by wild-type FXIa. The format is biochemical.
The subject of assay [12] is FXIa Catalytic Domain (FXIa-CD). The experiment in a line: Michaelis-Menten kinetics of S-2366 hydrolysis by FXIa catalytic domain. In kind it is biochemical, human.
For assay [13], the target named is T3, human FXIa. The assay is described as follows: Competitive inhibition of FXIa by 6 in the presence of UFH. The format is biochemical.
The test system of assay [14] is human whole blood. The experiment in a line: Thromboelastography. Put shortly: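 Thromboelastography at 37 °C: 200 mM CaCl2 stock placed in cup, then sodium-citrated human whole blood containing test compound or water added to recalcify. The cup oscillated through 4°45′ at 0.1 Hz. R, α, maximum amplitude (MA) and shear elastic modulus G were recorded automatically, with G = 5000 × MA/(100 − MA).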

The mark [15] stands for this setting: 6 over the concentration range of 0–280 µg/mL.

FXIa Wild Type, sequence (P03951 19-387 limits assumed): as the sequence (P03951 19-387 limits assumed) above
FXIa Wild Type, sequence (P03951 388-625 limits assumed): as the sequence (P03951 388-625 limits assumed) above
human factor XIa, sequence (P03951 19-387 limits assumed): as the sequence (P03951 19-387 limits assumed) above
human factor XIa, sequence (P03951 388-625 limits assumed): as the sequence (P03951 388-625 limits assumed) above
factor VIIa, sequence (P08709 213-466 limits assumed): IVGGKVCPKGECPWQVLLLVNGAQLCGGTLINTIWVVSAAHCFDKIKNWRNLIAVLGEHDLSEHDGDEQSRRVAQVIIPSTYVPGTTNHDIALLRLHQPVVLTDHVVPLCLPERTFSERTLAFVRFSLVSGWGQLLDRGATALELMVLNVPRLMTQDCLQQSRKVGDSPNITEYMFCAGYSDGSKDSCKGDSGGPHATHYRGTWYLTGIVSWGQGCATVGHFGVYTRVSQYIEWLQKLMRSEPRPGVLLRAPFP
factor VIIa, sequence (P08709 61-212 limits assumed): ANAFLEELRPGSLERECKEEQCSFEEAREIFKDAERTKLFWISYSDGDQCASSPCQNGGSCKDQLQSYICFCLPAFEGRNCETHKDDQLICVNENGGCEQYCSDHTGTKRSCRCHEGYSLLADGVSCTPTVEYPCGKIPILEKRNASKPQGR
factor VIIa, sequence (P13726 33-295 partner): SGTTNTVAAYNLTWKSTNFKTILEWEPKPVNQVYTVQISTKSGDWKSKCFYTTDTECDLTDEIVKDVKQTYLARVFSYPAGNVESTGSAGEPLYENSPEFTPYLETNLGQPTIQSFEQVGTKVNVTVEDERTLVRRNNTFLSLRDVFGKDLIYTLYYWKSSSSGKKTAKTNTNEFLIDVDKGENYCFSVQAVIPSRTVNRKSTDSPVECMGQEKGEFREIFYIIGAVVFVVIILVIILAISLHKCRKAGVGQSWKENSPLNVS
factor IXa, sequence (P00740 227-461 limits assumed): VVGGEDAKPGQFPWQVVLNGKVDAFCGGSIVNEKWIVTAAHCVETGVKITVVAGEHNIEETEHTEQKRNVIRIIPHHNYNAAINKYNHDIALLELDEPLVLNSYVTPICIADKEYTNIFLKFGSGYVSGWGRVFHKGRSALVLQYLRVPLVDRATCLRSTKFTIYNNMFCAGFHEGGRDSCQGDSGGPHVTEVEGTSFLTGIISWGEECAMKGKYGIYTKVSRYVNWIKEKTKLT
factor IXa, sequence (P00740 47-191 limits assumed): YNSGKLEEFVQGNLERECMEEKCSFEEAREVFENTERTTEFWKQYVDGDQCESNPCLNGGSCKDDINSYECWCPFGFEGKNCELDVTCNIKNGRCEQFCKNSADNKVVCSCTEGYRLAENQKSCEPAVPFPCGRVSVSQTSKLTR

With `COc1cc([C@H]2Oc3cc([C@H]4Oc5cc(OS(=O)(=O)[O-])cc(O)c5C(=O)[C@@H]4OS(=O)(=O)[O-])ccc3O[C@@H]2COS(=O)(=O)[O-])ccc1OS(=O)(=O)[O-].[Na+].[Na+].[Na+].[Na+]` [Molecule 2, sulfated silibinin], the “concentration required for a 2-fold increase in PT” value in [1] is “much higher”. Moreover, the “concentration required for a 2-fold increase in APTT” value in [2] was “much higher”.

In the case of `O=C(/C=C/c1ccc(OS(=O)(=O)[O-])c(OS(=O)(=O)[O-])c1)O[C@@H]1C[C@](O)(C(=O)[O-])C[C@@H](OS(=O)(=O)[O-])[C@H]1OS(=O)(=O)[O-].[Na+].[Na+].[Na+].[Na+].[Na+]` [Molecule 4, sulfated chlorogenic acid], in assay [1], the “concentration required for a 2-fold increase in PT” value is “much higher”. Besides, in [2], the “concentration required for a 2-fold increase in APTT” value is listed as “much higher”.

Turning to `O=C(OC[C@H]1O[C@@H](OC(=O)c2cc(O)c(O)c(O)c2)[C@H](OC(=O)c2cc(O)c(O)c(O)c2)[C@@H](OC(=O)c2cc(O)c(O)c(O)c2)[C@@H]1OC(=O)c1cc(O)c(O)c(O)c1)c1cc(O)c(O)c(O)c1` [Molecule 5, pentagalloyl glucopyranoside, reference compound], in [3] (highest concentration tested (300 µM)), the “inhibition of FXIa proteolytic activity” value was “completely inactive”.

Usually IC50 stands for the point on the concentration scale where inhibition reaches its midpoint. For `O=C(OC[C@H]1O[C@@H](OC(=O)c2cc(OS(=O)(=O)[O-])c(O)c(OS(=O)(=O)[O-])c2)[C@H](OC(=O)c2cc(OS(=O)(=O)[O-])c(O)c(OS(=O)(=O)[O-])c2)[C@@H](OC(=O)c2cc(OS(=O)(=O)[O-])c(O)c(OS(=O)(=O)[O-])c2)[C@@H]1OC(=O)c1cc(OS(=O)(=O)[O-])c(O)c(OS(=O)(=O)[O-])c1)c1cc(OS(=O)(=O)[O-])c(O)c(OS(=O)(=O)[O-])c1.[Na+].[Na+].[Na+].[Na+].[Na+].[Na+].[Na+].[Na+].[Na+].[Na+]` [Molecule 6, sulfated pentagalloylglucoside], the half-maximal inhibitory concentration (IC50) was 0.612 µM in assay [3]; “no inhibition” in assay [7]; “no inhibition” in assay [8]; “no inhibition” in assay [9]; 16 µM in [13]. The “selectivity for FXIa over other relevant enzymes” value in [3] is “at least 200 fold”. Moreover, the “HS (Hill slope)” value in assay [3] (S-2366 hydrolysis, pH 7.4, 37 °C) stood at 1.3 ± 0.1. The HS in assay [4] turned out to be 2.2 ± 0.6; in [5], 3.0 ± 1.8; in assay [13] (UFH 0 µM), 1.3 ± 0.1; in assay [13] (UFH 0.13 µM), 1.4 ± 0.2; in assay [13] (UFH 3.33 µM), 1.7 ± 0.2; in assay [13] (UFH 33.3 µM), 4.0 ± 0.9. In addition, in assay [6], the ΔY was 83 ± 10. Also, the “formation of FIXaβ” value in [10] is given as “not detectable”. The VMAX in assay [11] ([6] 0.005 µg/mL) is 93.7 ± 3.2 mAU/min; in assay [11] ([6] 0.5 µg/mL), 74.6 ± 2.6 mAU/min; in assay [11] ([6] 2.5 µg/mL), 56.9 ± 1.5 mAU/min; in assay [11] ([6] 5.0 µg/mL) it was 32.3 ± 2.1 mAU/min; in assay [11] ([6] 50.0 µg/mL) it was 17.2 mAU/min and 17.2 ± 1.2 mAU/min; in assay [12] ([6] 0.5 µg/mL) it was 53.9 ± 1.4 mAU/min. Also, the “retention of inhibitory potency with the catalytic domain of FXIa” value in [12] was ~ 100%. In addition, the “decrease of VMAX” value in assay [12] (6 from 0 to 5.0 µg/mL) is on record as around 5 fold. In [1], the “concentration required for a 2-fold increase in PT” value stood at 298 µg/mL. The “less effective than enoxaparin at molar levels” value in assay [2] (molar basis) stood at 36 fold. Also, the “G (shear elastic modulus strength)” value is on record as 8.2 × 10^3 kDynes/cm^3 in assay [14] (6 at 20 µg/mL), 5.0 × 10^3 kDynes/cm^3 in assay [14] (6 at 135 µg/mL), 3.8 × 10^3 kDynes/cm^3 in assay [14] (6 at 190 µg/mL) and 0.9 × 10^3 kDynes/cm^3 in assay [14] (6 at 280 µg/mL). In addition, the “reduction of G” value in [14] (setting [15]) is listed as around 8 fold. For the same compound, the “reduction of MA” value in assay [14] (setting [15]) is given as ~ 4 fold.
